Source: ChEMBL document CHEMBL1152244, “Proteochemometrics analysis of substrate interactions with dengue virus NS3 proteases” (Bioorg Med Chem, 2008)
Non-standard residues stand in square brackets, D forms with d. Residues, ends and D or L forms follow the SMILES beside them. Tyr(3-NO2) = N[C@@H](Cc1ccc(O)c([N+](=O)[O-])c1)C(=O)O; 2Abz = Nc1ccccc1C(=O)O

Legend:
[1] = system: dengue virus type 1; assay: Activity of dengue virus 1 recombinant NS3 protease expressed in Escherichia coli C41(DE3) by fluorogenic assay
Method in brief: (§1)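 NS2B(H)-NS3pro from inclusion bodies, Ni-chelate and gel filtration purified under 8 M urea, refolded by dialysis. Internally quenched Abz–RRRR-XXXX–nY–NH2 peptides, 1–100 µM (12 points), enzyme 150–200 nM, 50 mM Tris–HCl pH 9.0, 20% glycerol, 37 °C. Cleavage read as fluorescence, ex 320/em 420 nm. Initial rates fitted to give Km and kcat, averaged over ≥3 independent measurements.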

[2] = system: dengue virus type 2; assay: Activity of dengue virus 2 recombinant NS3 protease expressed in Escherichia coli C41(DE3) by fluorogenic assay; method in brief: as §1
[3] = system: dengue virus type 3; assay: Activity of dengue virus 3 recombinant NS3 protease expressed in Escherichia coli C41(DE3) by fluorogenic assay; method in brief: as §1
[4] = system: dengue virus type 4; assay: Activity of dengue virus 4 recombinant NS3 protease expressed in Escherichia coli C41(DE3) by fluorogenic assay; method in brief: as §1

`NC(=O)[C@H](Cc1ccc(O)c([N+](=O)[O-])c1)NC(=O)[C@H](Cc1cnc[nH]1)NC(=O)[C@@H]1CCCN1C(=O)[C@H](CO)NC(=O)[C@H](Cc1cnc[nH]1)NC(=O)c1ccccc1N` (H-[2Abz]HSPH[Tyr(3-NO2)]-NH2) gave a Km [1] of 16.7 µM, a kcat [1] of 0.00633 s⁻¹ and a Km [2] of 5.77 µM. The kcat [2] was 0.00117 s⁻¹, the Km [3] was 19.6 µM and the kcat [3] was 0.000833 s⁻¹. The Km [4] was 7.25 µM and the kcat [4] was 0.00417 s⁻¹.
`C[C@H](NC(=O)[C@H](CC(N)=O)NC(=O)c1ccccc1N)C(=O)N[C@@H](CS)C(=O)N[C@@H](CS)C(=O)N[C@@H](Cc1ccc(O)c([N+](=O)[O-])c1)C(N)=O` (H-[2Abz]NACC[Tyr(3-NO2)]-NH2) gave a Km [1] of 8.81 µM, a kcat [1] of 0.0138 s⁻¹ and a Km [2] of 3.21 µM. It also gave a kcat [2] of 0.00467 s⁻¹, a Km [3] of 13 µM and a kcat [3] of 0.0102 s⁻¹. For the same compound, the Km [4] was 3.03 µM and the kcat [4] was 0.0372 s⁻¹.
Work on `NC(=O)C[C@H](NC(=O)c1ccccc1N)C(=O)N1CCC[C@H]1C(=O)N[C@@H](CO)C(=O)N[C@@H](Cc1cnc[nH]1)C(=O)N[C@@H](Cc1ccc(O)c([N+](=O)[O-])c1)C(N)=O` (H-[2Abz]NPSH[Tyr(3-NO2)]-NH2) yielded a Km [1] of 13.4 µM, a kcat [1] of 0.00617 s⁻¹ and a Km [2] of 5.18 µM. The kcat [2] was 0.00133 s⁻¹, the Km [3] was 26.9 µM and the kcat [3] was 0.00183 s⁻¹. For the same compound, the Km [4] was 21.5 µM and the kcat [4] was 0.0225 s⁻¹.
Compound `C[C@@H](O)[C@H](NC(=O)[C@H](Cc1c[nH]c2ccccc12)NC(=O)[C@H](CC(N)=O)NC(=O)c1ccccc1N)C(=O)N[C@@H](CC(N)=O)C(=O)N[C@@H](Cc1ccc(O)c([N+](=O)[O-])c1)C(N)=O` (H-[2Abz]NWTN[Tyr(3-NO2)]-NH2) has a Km [1] of 13.7 µM, a kcat [1] of 0.0145 s⁻¹ and a Km [2] of 6.02 µM. For the same compound, the kcat [2] was 0.005 s⁻¹, the Km [3] was 9.37 µM and the kcat [3] was 0.0065 s⁻¹. For the same compound, the Km [4] was 10.4 µM and the kcat [4] was 0.0378 s⁻¹.
With `CSCC[C@H](NC(=O)[C@H](C)NC(=O)[C@H](C)NC(=O)[C@H](CO)NC(=O)c1ccccc1N)C(=O)N[C@@H](Cc1ccc(O)c([N+](=O)[O-])c1)C(N)=O` (H-[2Abz]SAAM[Tyr(3-NO2)]-NH2) the Km [1] was 16.3 µM, the kcat [1] was 0.153 s⁻¹ and the Km [2] was 3.33 µM. It also gave a kcat [2] of 0.026 s⁻¹, a Km [3] of 13.8 µM and a kcat [3] of 0.03 s⁻¹. For the same compound, the Km [4] was 14.3 µM and the kcat [4] was 0.219 s⁻¹.
Work on `CSCC[C@H](NC(=O)CNC(=O)[C@H](C)NC(=O)[C@H](CO)NC(=O)c1ccccc1N)C(=O)N[C@@H](Cc1ccc(O)c([N+](=O)[O-])c1)C(N)=O` (H-[2Abz]SAGM[Tyr(3-NO2)]-NH2) yielded a Km [1] of 25.5 µM, a kcat [1] of 0.166 s⁻¹ and a Km [2] of 3.44 µM. It also gave a kcat [2] of 0.031 s⁻¹, a Km [3] of 24.9 µM and a kcat [3] of 0.0557 s⁻¹. It also gave a Km [4] of 22.7 µM and a kcat [4] of 0.282 s⁻¹.
`C[C@H](NC(=O)[C@H](CO)NC(=O)c1ccccc1N)C(=O)NCC(=O)N[C@@H](Cc1ccc(O)c([N+](=O)[O-])c1)C(N)=O` (H-[2Abz]SAG[Tyr(3-NO2)]-NH2) was tested, and the Km [1] was 28.4 µM, the kcat [1] was 0.282 s⁻¹ and the Km [2] was 3.61 µM. It also gave a kcat [2] of 0.0423 s⁻¹, a Km [3] of 20.9 µM and a kcat [3] of 0.0685 s⁻¹. For the same compound, the Km [4] was 15.2 µM and the kcat [4] was 0.461 s⁻¹.
For `NC(=O)[C@H](Cc1ccc(O)c([N+](=O)[O-])c1)NC(=O)[C@H](CC(=O)O)NC(=O)[C@H](CS)NC(=O)[C@H](Cc1cnc[nH]1)NC(=O)[C@H](CO)NC(=O)c1ccccc1N` (H-[2Abz]SHCD[Tyr(3-NO2)]-NH2), the Km [1] was 26.3 µM, the kcat [1] was 0.0685 s⁻¹ and the Km [2] was 11.4 µM. For the same compound, the kcat [2] was 0.0123 s⁻¹, the Km [3] was 11.3 µM and the kcat [3] was 0.0285 s⁻¹. It also gave a Km [4] of 9.77 µM and a kcat [4] of 0.0783 s⁻¹.
For `C[C@@H](O)[C@H](NC(=O)[C@H](CO)NC(=O)c1ccccc1N)C(=O)N1CCC[C@H]1C(=O)N[C@@H](Cc1cnc[nH]1)C(=O)N[C@@H](Cc1ccc(O)c([N+](=O)[O-])c1)C(N)=O` (H-[2Abz]STPH[Tyr(3-NO2)]-NH2), the Km [1] was 18.1 µM, the kcat [1] was 0.0313 s⁻¹ and the Km [2] was 17.2 µM. It also gave a kcat [2] of 0.0157 s⁻¹, a Km [3] of 42.2 µM and a kcat [3] of 0.0145 s⁻¹. The Km [4] was 14.8 µM and the kcat [4] was 0.078 s⁻¹.
`CC(C)C[C@H](NC(=O)[C@@H]1CCCN1C(=O)[C@H](Cc1c[nH]c2ccccc12)NC(=O)[C@H](CO)NC(=O)c1ccccc1N)C(=O)N[C@@H](Cc1ccc(O)c([N+](=O)[O-])c1)C(N)=O` (H-[2Abz]SWPL[Tyr(3-NO2)]-NH2) was tested, and the Km [1] was 12.6 µM, the kcat [1] was 0.0323 s⁻¹ and the Km [2] was 5.54 µM. It also gave a kcat [2] of 0.0105 s⁻¹, a Km [3] of 12 µM and a kcat [3] of 0.0148 s⁻¹. For the same compound, the Km [4] was 7.18 µM and the kcat [4] was 0.0668 s⁻¹.
